Measured values published in ChEMBL document CHEMBL4118105, “High-Affinity Peptidomimetic Inhibitors of the DCN1-UBC12 Protein-Protein Interaction” (J Med Chem, 2018).
pKd: −log10 of the molar value. Converted amounts (≈) assume the structure as drawn. The source made the active and inactive calls. The rule behind the calls is not given here.

Legend:
[1] = molecular target: T1, DCN1-like protein 1 (Homo sapiens, UniProt Q96GG9); test: Inhibition of DCN1-mediated CUL4A neddylation in human H2170 cells assessed as increase in CDT1 level at 0.1 to 10 uM after 16 hrs by Western blot analysis; format: cell-based
Procedure, shortened: (§1)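 H2170 cells exposed to compound for 16 h, then lysed in Triton X-100 or RIPA buffer with phosphatase inhibitors. Neddylated and unneddylated cullins, NRF2 and CDT1 read by Western blot on whole-cell lysate, with GAPDH as loading control.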
Target sequence in this assay (Q96GG9 whole entry, looked up): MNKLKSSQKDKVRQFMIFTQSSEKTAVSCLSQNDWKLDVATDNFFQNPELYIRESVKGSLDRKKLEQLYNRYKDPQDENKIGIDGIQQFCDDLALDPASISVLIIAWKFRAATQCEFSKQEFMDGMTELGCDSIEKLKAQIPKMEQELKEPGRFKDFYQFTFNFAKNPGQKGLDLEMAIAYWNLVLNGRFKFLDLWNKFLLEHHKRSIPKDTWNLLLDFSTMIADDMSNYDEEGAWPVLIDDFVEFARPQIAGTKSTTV

[2] = molecular target: T1, DCN1-like protein 1; test: Inhibition of DCN1-mediated CUL2 neddylation in human H2170 cells at 0.1 to 10 uM after 16 hrs by Western blot analysis; format: cell-based; procedure, shortened: as §1
Target sequence in this assay (Q96GG9 whole entry, looked up): as above

[3] = molecular target: T1, DCN1-like protein 1; test: Stabilization of DCN1 in human H2170 cells incubated for 1 hr by cellular thermal shift assay; format: cell-based
Procedure, shortened: (§2)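 H2170 cells (5 × 10^5 per sample) given compound or DMSO for 1 h, washed three times in PBS, resuspended in PBS with protease inhibitor, and heated at 53 °C for 3 min. Three liquid-nitrogen freeze/thaw-on-ice cycles followed. DCN1 in the supernatant read by Western blot, with GAPDH as loading control.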
Target sequence in this assay (Q96GG9 whole entry, looked up): as above

[4] = molecular target: T1, DCN1-like protein 1; test: Inhibition of DCN1 interaction with UBC12 protein in human H2170 cell lysate after 24 hrs by immunoprecipitation assay
Procedure, shortened: (§3)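 Endogenous DCN1 pulled down from precleared lysates of treated cells with DCN1 antibody for 3 h, then protein A&G beads at 4 °C overnight with rotation. Beads washed three times in lysis buffer, complexes resolved by SDS−PAGE and immunoblotted.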
Target sequence in this assay (Q96GG9 whole entry, looked up): as above

[5] = molecular target: T1, DCN1-like protein 1; test: Binding affinity to biotin labeled recombinant N-terminal His6-tagged human DCN1 (58 to 259 residues) expressed in Escherichia coli Rosetta2 cells assessed as dissociation rate constant by biolayer interferometry analysis
Procedure, shortened: (§4)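 Biotinylated DCN1 (1:1 molar biotin reagent, 4 °C 2 h, dialysed) loaded on super streptavidin sensors from 10 μg/mL to 11−12 nm response; blocked streptavidin sensors as reference. Run at 30 °C, 1000 rpm, in PBS with 0.1% BSA, 0.01% Tween-20, 2% DMSO; 10 min baseline wash. kon/koff from 1:1 binding model fits; two independent experiments.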
Target sequence in this assay (Q96GG9 whole entry, looked up): as above

[6] = system: NCI-H2170; test: Effect on DCN1 levels in human NCI-H2170 cells at 5 to 10 uM after 24 hrs by Western blot analysis; format: functional, cell-based
[7] = molecular target: T1, DCN1-like protein 1; test: Inhibition of DCN1-mediated CUL3 neddylation in human SK-MES-1 cells up to 10 uM after 16 hrs by Western blot analysis; format: cell-based
Target sequence in this assay (Q96GG9 whole entry, looked up): as above

[8] = molecular target: T1, DCN1-like protein 1; test: Inhibition of DCN1-mediated CUL3 neddylation in human H2170 cells assessed as increase in NRF2 level at 0.1 to 10 uM after 16 hrs by Western blot analysis; format: cell-based; procedure, shortened: as §1
[9] = molecular target: T1, DCN1-like protein 1; test: Inhibition of DCN1-mediated CUL4B neddylation in human H2170 cells at 0.1 to 10 uM after 16 hrs by Western blot analysis; format: cell-based; procedure, shortened: as §1
[10] = molecular target: T1, DCN1-like protein 1; test: Inhibition of DCN1-mediated CUL3 neddylation in human H2170 cells after 16 hrs by Western blot analysis; format: cell-based; procedure, shortened: as §1
[11] = molecular target: T1, DCN1-like protein 1; test: Binding affinity to biotin labeled recombinant N-terminal His6-tagged human DCN1 (58 to 259 residues) expressed in Escherichia coli Rosetta2 cells assessed as association rate constant by biolayer interferometry analysis; procedure, shortened: as §4
[12] = molecular target: T1, DCN1-like protein 1; test: Inhibition of DCN1-mediated CUL1 neddylation in human H2170 cells at 10 uM after 16 hrs by Western blot analysis; format: cell-based; procedure, shortened: as §1
[13] = molecular target: T1, DCN1-like protein 1; test: Binding affinity to biotin labeled recombinant N-terminal His6-tagged human DCN1 (58 to 259 residues) expressed in Escherichia coli Rosetta2 cells by biolayer interferometry analysis
Procedure, shortened: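 Recombinant human DCN1 (58–259) was biotinylated at a 1:1 molar ratio in PBS for 2 h at 4 °C, dialyzed, then loaded on super streptavidin sensors from a 10 μg/mL solution. Blocked streptavidin sensors served as reference.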
Target sequence in this assay (Q96GG9 whole entry): as the sequence (Q96GG9 whole entry, looked up) above

[14] = Equilibrium aqueous solubility of the compound in phosphate buffer of pH 7.4 after 24 hrs by shake-flask method; format: physicochemical
Procedure, shortened: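 Excess solid was suspended in phosphate buffer pH 7.4, sonicated 30 min, then shaken 24 h at room temperature. Suspensions were centrifuged at 15 000 rpm for 15 min and filtered through 0.45 μm membranes. The saturated concentration was read by UV at each compound's absorption maximum, found by spectrum scan.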

[15] = system: NCI-H2170; test: Effect on UBC12 levels in human NCI-H2170 cells at 5 to 10 uM after 24 hrs by Western blot analysis; format: functional, cell-based
[16] = molecular target: T1, DCN1-like protein 1; test: Inhibition of DCN1-mediated CUL4A neddylation in human H2170 cells at 0.1 to 10 uM after 16 hrs by Western blot analysis; format: cell-based; procedure, shortened: as §1
[17] = molecular target: T1, DCN1-like protein 1; test: Inhibition of DCN1-mediated CUL5 neddylation in human H2170 cells at 0.1 to 10 uM after 16 hrs by Western blot analysis; format: cell-based; procedure, shortened: as §1
[18] = molecular target: T1, DCN1-like protein 1; test: Inhibition of DCN1-mediated CUL4A neddylation in human H2170 cells at 10 uM after 16 hrs by Western blot analysis; format: cell-based; procedure, shortened: as §1
[19] = molecular target: T1, DCN1-like protein 1; test: Inhibition of DCN1-mediated CUL4A neddylation in human SK-MES-1 cells at 10 uM after 16 hrs by Western blot analysis; format: cell-based
[20] = molecular target: T1, DCN1-like protein 1; test: Inhibition of DCN1-mediated CUL5 neddylation in human H2170 cells at 10 uM after 16 hrs by Western blot analysis; format: cell-based; procedure, shortened: as §1
[21] = molecular target: T1, DCN1-like protein 1; test: Inhibition of DCN1-mediated CUL2 neddylation in human H2170 cells at 10 uM after 16 hrs by Western blot analysis; format: cell-based; procedure, shortened: as §1
[22] = molecular target: T1, DCN1-like protein 1; test: Inhibition of DCN1-mediated CUL5 neddylation in human SK-MES-1 cells at 10 uM after 16 hrs by Western blot analysis; format: cell-based
[23] = molecular target: T1, DCN1-like protein 1; test: Inhibition of DCN1 interaction with UBC12 protein in human H2170 cell lysate at 20 uM after 3 hrs by immunoprecipitation assay; procedure, shortened: as §3
[24] = molecular target: T1, DCN1-like protein 1; test: Inhibition of DCN1-mediated CUL3 neddylation in human H2170 cells at 10 uM after 16 hrs by Western blot analysis; format: cell-based; procedure, shortened: as §1
[25] = molecular target: T1, DCN1-like protein 1; test: Inhibition of DCN1-mediated CUL1 neddylation in human SK-MES-1 cells at 10 uM after 16 hrs by Western blot analysis; format: cell-based
[26] = molecular target: T1, DCN1-like protein 1; test: Inhibition of DCN1-mediated CUL4B neddylation in human H2170 cells at 10 uM after 16 hrs by Western blot analysis; format: cell-based; procedure, shortened: as §1
[27] = molecular target: T1, DCN1-like protein 1; test: Inhibition of DCN1-mediated CUL3 neddylation in human SK-MES-1 cells at 10 uM after 16 hrs by Western blot analysis; format: cell-based
[28] = molecular target: T1, DCN1-like protein 1; test: Stabilization of DCN1 in human H2170 cells at 10 uM incubated for 1 hr by cellular thermal shift assay; format: cell-based; procedure, shortened: as §2
[29] = molecular target: T1, DCN1-like protein 1; test: Inhibition of DCN1-mediated CUL3 neddylation in human H2170 cells assessed as increase in NRF2 level at 10 uM after 16 hrs by Western blot analysis; format: cell-based; procedure, shortened: as §1
[30] = molecular target: T1, DCN1-like protein 1; test: Inhibition of DCN1-mediated CUL2 neddylation in human SK-MES-1 cells at 10 uM after 16 hrs by Western blot analysis; format: cell-based
[31] = molecular target: T1, DCN1-like protein 1; test: Inhibition of DCN1-mediated CUL4B neddylation in human SK-MES-1 cells at 10 uM after 16 hrs by Western blot analysis; format: cell-based

For `CCC(=O)N[C@@H](Cc1nc2ccc(Cl)cc2s1)C(=O)N[C@H](C(=O)N[C@@H](CCCCN)C(=O)N[C@@H]1CCOc2ccccc21)C1CCOCC1`, the inhibition [1] was “inactive”, the inhibition [2] was “inactive” and the Activity [3] was “Dose-dependent effect”. For the same compound, the inhibition [4] was “Dose-dependent effect”, the K [5] was 2 ×10⁻³ /s and the Activity [6] was “inactive”. For the same compound, the inhibition [7] was “Active”, the inhibition [8] was “Active” and the inhibition [9] was “inactive”. The inhibition [10] was “Dose-dependent effect”, the K [11] was 2.9 ×10⁵ /M/s and the inhibition [12] was “Active”. The pKd [13] was 8.17, the solubility thermodynamic at 24 h [14] was 54 µM (≈ 38.5 µg/mL) and the Activity [15] was “inactive”. For the same compound, the inhibition [16] was “inactive” and the inhibition [17] was “inactive”.
For `CCC(=O)N[C@@H](Cc1nc2ccc(Cl)cc2s1)C(=O)N[C@H](C(=O)N[C@@H](CCCCN)C(=O)N[C@@H]1CCOc2ccccc21)C1CCNCC1`, the inhibition [18] was “inactive”, the inhibition [19] was “inactive” and the inhibition [20] was “inactive”. The K [5] was 2.6 ×10⁻³ /s, the inhibition [21] was “inactive” and the inhibition [22] was “inactive”. The inhibition [23] was “inactive”, the K [11] was 2.4 ×10³ /M/s and the inhibition [24] was “inactive”. The inhibition [25] was “inactive”, the inhibition [26] was “inactive” and the inhibition [27] was “inactive”. For the same compound, the inhibition [12] was “inactive”, the pKd [13] was 5.83 and the Activity [28] was “inactive”. The inhibition [29] was “inactive”, the inhibition [30] was “inactive” and the inhibition [31] was “inactive”.
